Test results: publication PMC4714695 (Cancer Science, 2015)
Like-named read-outs stand apart in the source and are kept apart here.

Key:
[1] = Plasma pharmacokinetics; type: in vivo, human
[2] = test system: Japanese patients with acute myeloid leukemia; assay: Best response and remission duration; type: in vivo, human
Outline: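 Same patients and dosing: 2-h IV infusion on days 1 and 15 of 28-day cycles, at 350, 400 or 450 mg. Best response (CR, CRi, PR) and remission duration judged by International Working Group and European Leukemia Net criteria. Assessed in peripheral blood and bone marrow, with imaging added for extramedullary disease. Efficacy cut-off 12 March 2015.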

[3] = test system: White patients with relapsed or refractory AML; conditions: cited from earlier work
[4] = test system: PLK2; conditions: compared with PLK1; cited from earlier work
[5] = test system: more than 50 unrelated kinases; conditions: more than 50 kinases tested; cited from earlier work
[6] = human, plasma, intravenous, 350 mg
[7] = human, plasma, intravenous, 400 mg
[8] = human, plasma, intravenous, 450 mg

SMILES: CC[C@@H]1C(=O)N(C)c2cnc(Nc3ccc(C(=O)N[C@H]4CC[C@H](N5CCN(CC6CC6)CC5)CC4)cc3OC)nc2N1C(C)C [Volasertib]
- Mean plasma concentration relative to maximum plasma concentration ([1]; 24 h after administration): < 10%
- Dose dependence of exposure ([1]; dose range 350–450 mg): increased dose‐proportionally
- Vd ([1]; human, plasma, intravenous): 3540 to 4720 L
- clearance ([1]; human, plasma, intravenous): 606 to 669 mL/min
- half-life ([1]; human, plasma, intravenous): 108 to 130 h
- AUC(0-inf) [1, 6]: 8720 ng·h/mL
- AUC(0-t) [1, 6]: 7810 ng·h/mL
- Cmax [1, 6]: 756 ng/mL
- Tmax [1, 6]: 1.97 h
- clearance [1, 6]: 669 mL/min
- half-life [1, 6]: 117 h
- AUC(0-inf) [1, 7]: 10400 ng·h/mL
- AUC(0-t) [1, 7]: 9340 ng·h/mL
- Cmax [1, 7]: 762 ng/mL
- Tmax [1, 7]: 1.05 h
- clearance [1, 7]: 643 mL/min
- half-life [1, 7]: 130 h
- AUC(0-inf) [1, 8]: 12400 ng·h/mL
- AUC(0-t) [1, 8]: 11400 ng·h/mL
- Cmax [1, 8]: 1060 ng/mL
- Tmax [1, 8]: 1.53 h
- clearance [1, 8]: 606 mL/min
- half-life [1, 8]: 108 h
- AUC0–∞,norm (dose normalized), gMean (gCV%) ([1]; plasma, after first infusion of volasertib 350 mg (n = 7)): 24.9 (27.8) ng·h/mL/mg
- AUC0–∞,norm (dose normalized), gMean (gCV%) ([1]; plasma, after first infusion of volasertib 400 mg (n = 4)): 25.9 (54.7) ng·h/mL/mg
- AUC0–∞,norm (dose normalized), gMean (gCV%) ([1]; plasma, after first infusion of volasertib 450 mg (n = 8)): 27.5 (22.8) ng·h/mL/mg
- Best overall response CR, patients ([2]; 350 mg (n = 7)): 1 n
- Best overall response PD, patients ([2]; 350 mg (n = 7)): 3 n
- Best overall response SD, patients ([2]; 350 mg (n = 7)): 3 n
- Patients with CR/CRi ([2]; 350 mg (n = 7)): 1 n
- Best overall response CR, patients ([2]; 350 mg (n = 7), listed as volasertib): One of seven patients
- Remission duration, median (range) ([2]; 350 mg, 1 patient with CR/CRi): 358 days
- Best overall response CRi, patients ([2]; 400 mg (n = 4)): 2 n
- Best overall response SD, patients ([2]; 400 mg (n = 4)): 2 n
- Patients with CR/CRi ([2]; 400 mg (n = 4)): 2 n
- Best overall response CRi, patients ([2]; 400 mg (n = 4), listed as volasertib): two of four patients
- Remission duration, median (range) ([2]; 400 mg, 2 patients with CR/CRi): 72 (70–74) days
- Best overall response CR, patients ([2]; 450 mg (n = 8)): 2 n
- Best overall response CRi, patients ([2]; 450 mg (n = 8)): 1 n
- Best overall response PD, patients ([2]; 450 mg (n = 8)): 1 n
- Best overall response PR, patients ([2]; 450 mg (n = 8)): 1 n
- Best overall response SD, patients ([2]; 450 mg (n = 8)): 3 n
- Patients with CR/CRi ([2]; 450 mg (n = 8)): 3 n
- Remission duration, median (range) ([2]; 450 mg, 3 patients with CR/CRi): 96 (56–262) days
- Best overall response CR, patients ([2]; Total (N = 19)): 3 n
- Best overall response CR, share of patients ([2]; Total (N = 19)): 15.8%
- Best overall response CRi, patients ([2]; Total (N = 19)): 3 n
- Best overall response CRi, share of patients ([2]; Total (N = 19)): 15.8%
- Best overall response PD, patients ([2]; Total (N = 19)): 4 n
- Best overall response PD, share of patients ([2]; Total (N = 19)): 21.1%
- Best overall response PR, patients ([2]; Total (N = 19)): 1 n
- Best overall response PR, share of patients ([2]; Total (N = 19)): 5.3%
- Best overall response SD, patients ([2]; Total (N = 19)): 8 n
- Best overall response SD, share of patients ([2]; Total (N = 19)): 42.1%
- Patients achieving best response of CR, CRi or PR ([2]; Total (N = 19)): 36.8%
- Patients with CR/CRi ([2]; Total (N = 19)): 6 n
- Remission duration, median (range) ([2]; Total, 6 patients with CR/CRi): 85 (56–358) days
- Remission duration, median (range) ([2]; Total, 6 patients with CR/CRi, listed as volasertib): 85 days
- Patients achieving best response of CR, CRi or PR ([2]; out of 19 treated patients): 7 patients
- Duration for which CR was maintained in one patient ([2]; person, primary refractory M2 de novo AML, complex karyotype, CR after cycle 3): 358 days
- DLT reported in White patients ([3]; 400 mg): mucosal inflammation
- DLT reported in White patients ([3]; 450 mg): pyrexia
- MTD in White patients ([3]; volasertib monotherapy, phase I): 450 mg
- Inhibition of PLK2 [4]: to a lesser extent
- Inhibition of unrelated kinases [5]: does not inhibit
